Screening data deposited in PubChem BioAssay by several laboratories.
Only some compounds are listed: those with a hit (about 2% of all), similar ones and a draw of the others.
VIM-2 inh = VIM-2 metallo-beta-lactamase inhibitors, primary screen, biochemical, epi-absorbance readout, Pseudomonas aeruginosa enzyme; purified VIM-2, nitrocefin hydrolysis, epi-absorbance fluorescence; inhibition, % at 5.6 µM; 290,000 compounds, 0.89% hits;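 active means inhibition above the mean of all tested compounds plus 3 SD, cutoff set per screening run, cut at about 7.5% in these data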;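 further: red hydrolysis product quenches plate fluorescence so inhibitors raise well fluorescence; 0% = enzyme with DMSO and 100% = DMSO without enzyme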
PvdQ inh = P. aeruginosa PvdQ acylase inhibitors, primary screen, biochemical, fluorescence, plate reader and imaging, single point; PvdQ acylase [Pseudomonas aeruginosa LESB58]; purified PvdQ acylase; inhibition, % at 10 µM; 340,000 compounds, 0.063% hits; AID 488965, 2010; in the data active means inhibition above about 30%, passing the limit was not always enough;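 further: 0% = vehicle neutral wells and 100% = reference inhibitor wells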
IMP-1 inh-1 = IMP-1 metallo-beta-lactamase inhibitors, primary screen, biochemical, epi-absorbance readout, Pseudomonas aeruginosa enzyme | metallo-beta-lactamase IMP-1 (Pseudomonas aeruginosa) | purified IMP-1, nitrocefin hydrolysis, epi-absorbance fluorescence | inhibition, % at 5.6 µM | 290,000 compounds, 0.45% hits;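 active means inhibition above the mean plus 3 SD of all compounds in the same screening run, cut at about 4.5% in these data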;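 further: 0% = IMP-1 with DMSO and 100% = DMSO wells lacking enzyme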
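System: Purified recombinant IMP-1 metallo-beta-lactamase enzyme | Measured by: Fluorescence quenching readout, ex 480/em 530 nm | Replication: Singlicate | Incubation: 15 min preincubation plus 25 min reaction at 25 °C | Evaluation: Percent inhibition from optical density relative to buffer-blank wells | Benchmarks: DMSO with and without IMP-1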
MIN6 prolif-1 = inducers of MIN6 beta-cell proliferation, primary screen, ATP luminescence, uHTS; MIN6 cells proliferation, ATPlite luminescence, 48 h; cells starved in 0.2% serum; 100% = growth in 10% serum; proliferation, % at 10 µM; 330,000 compounds, 0.29% hits; AID 2380, 2010;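 active means compounds whose signal lies at least 3.5 SD above the mean of all wells on their plate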;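 further: 0% = DMSO-treated cells in low-serum medium and 100% = 10% serum control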
HKDC1 inhibitor = HKDC1 hexokinase inhibitors, primary screen, biochemical, fluorescence, uHTS. recombinant HKDC1, G6PDH/diaphorase resazurin coupled fluorescence. inhibition, % at 20 µM. 340,000 compounds, 0.16% hits;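 active means inhibition above about 35% when tested at 20 µM, limit read from the data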;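 further: plate controls were DMSO wells with enzyme for no effect and DMSO wells lacking enzyme for full effect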
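Assay system: in-house recombinant HK5 (HKDC1) enzyme. Input: HKDC1 at 5 µg/mL. Medium: Tris pH 8.0 buffer with MgCl2, Tween-20, BSA, BME. Dosing: single 20 µM dose. Schedule: 90 min reaction incubation at room temperature, dark. Signal: resazurin-to-resorufin fluorescence via G6PDH and diaphorase coupling, 525/613 nm. Controls: DMSO-enzyme wells negative, buffer-substituted wells positive.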
ATG4B inh = ATG4B protease inhibitors, primary screen, biochemical, fluorescence, uHTS. ATG4B cleavage of LC3-PLA2, NBD-HPC fluorescence, 1 h. inhibition, % at 8.33 µM. 340,000 compounds, 0.51% hits. AID 504462, 2011; in the data active means inhibition above about 40%
Target sequence (Q9Y4P1 whole entry, looked up): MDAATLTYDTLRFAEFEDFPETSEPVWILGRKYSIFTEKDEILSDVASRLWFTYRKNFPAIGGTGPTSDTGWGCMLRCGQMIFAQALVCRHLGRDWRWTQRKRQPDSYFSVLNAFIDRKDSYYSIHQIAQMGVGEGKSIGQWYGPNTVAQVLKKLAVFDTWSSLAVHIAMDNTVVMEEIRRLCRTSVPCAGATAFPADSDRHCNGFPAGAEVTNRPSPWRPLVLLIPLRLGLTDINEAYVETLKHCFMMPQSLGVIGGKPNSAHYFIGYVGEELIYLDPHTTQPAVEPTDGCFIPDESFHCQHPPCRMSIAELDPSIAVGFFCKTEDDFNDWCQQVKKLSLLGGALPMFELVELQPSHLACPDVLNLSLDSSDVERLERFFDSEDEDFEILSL
IMP-1 inh-2 = IMP-1 metallo-beta-lactamase inhibitors, confirmation, selectivity assay for selective VIM-2 inhibitor project, biochemical, epi-absorbance readout, triplicate. shares compounds with VIM-2 inh. purified IMP-1, nitrocefin hydrolysis, epi-absorbance fluorescence. inhibition, % at 5.6 µM. 1,300 tested, under 10 active. AID 1856, 2009; call rule not given here;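 further: 0% = enzyme with vehicle and 100% = vehicle without enzyme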
VIM-2 FRET inh = VIM-2 inhibitors in FRET format, confirmation, artefact control for selective VIM-2 inhibitor project, biochemical, epi-absorbance artifact exclusion | shares compounds with VIM-2 inh | 1,300 compounds, 23% hits | inhibition, % at 5.6 µM | purified VIM-2, CCF2 FRET substrate hydrolysis | AID 1857, 2009;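 active means inhibition above the mean of all tested compounds plus 3 SD, cut at about 19% in these data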;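 further: 0% = VIM-2 plus DMSO and 100% = no enzyme wells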
TEM-1 counter-1 = TEM-1 serine beta-lactamase inhibitors, counter-screen for VIM-2 inhibitor project, biochemical, epi-absorbance, HTS; shares compounds with VIM-2 inh; Purified TEM-1, nitrocefin hydrolysis, epi-absorbance fluorescence; inhibition, % at 5.6 µM; 1,300 compounds, 3% hits; AID 1866, 2009;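 active means inhibition above that campaign's mean inhibition plus 3 SD, cut at about 0.46% in these data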;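 further: 0% = TEM-1 with DMSO and 100% = TEM-1 with 100 µM potassium clavulanate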
Target sequence (P62593 whole entry, looked up): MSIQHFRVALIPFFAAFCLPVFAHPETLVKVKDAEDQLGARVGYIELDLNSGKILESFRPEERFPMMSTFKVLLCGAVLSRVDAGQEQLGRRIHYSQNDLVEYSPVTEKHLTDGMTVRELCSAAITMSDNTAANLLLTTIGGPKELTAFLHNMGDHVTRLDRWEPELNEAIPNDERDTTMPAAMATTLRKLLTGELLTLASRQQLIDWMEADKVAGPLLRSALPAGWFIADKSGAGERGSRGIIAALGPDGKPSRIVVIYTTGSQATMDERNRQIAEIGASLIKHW
VIM-2 inh conf = VIM-2 metallo-beta-lactamase inhibitors, confirmation, biochemical, epi-absorbance, hits shared with IMP-1 screen | 1,300 compounds, 96% hits | shares compounds with VIM-2 inh | inhibition, % at 5.6 µM | purified VIM-2, nitrocefin hydrolysis;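 active means inhibition of the VIM-2 beta-lactamase enzyme above about 11% from the earlier first-round screen, limit read from the data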;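 further: 0% = VIM-2 with DMSO and 100% = buffer wells without enzyme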
VIM-2 inh confirm = P. aeruginosa VIM-2 enzyme inhibition – biochemical, epi-absorbance, HTS, confirmation; shares compounds with IMP-1 inh-1; purified VIM-2 enzyme, nitrocefin absorbance; inhibition, % at 5.6 µM; 200 compounds, 73% hits; in the data active means inhibition above about 8%;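 further: 0% = enzyme with vehicle and 100% = no enzyme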
TEM-1 counter-2 = Serine beta-lactamase TEM-1 inhibition, biochemical epi-absorbance counter-screen for IMP-1/VIM-2 inhibitor program; shares compounds with IMP-1 inh-1; TEM-1 beta-lactamase, nitrocefin absorbance inhibition; inhibition, % at 5.6 µM; 200 compounds, 50% hits; in the data active means inhibition above about 0.66%
IMP-1 inh conf = IMP-1 metallo-beta-lactamase inhibitors, confirmation, biochemical, epi-absorbance, hits shared with VIM-2 screen; shares compounds with IMP-1 inh-1; purified IMP-1 enzyme, absorbance substrate hydrolysis; inhibition, % at 5.6 µM; 200 compounds, 60% hits; AID 2189, 2009; in the data active means inhibition above about 4.9%;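 further: 0% = enzyme with vehicle and 100% = vehicle without enzyme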
MIN6 prolif-2 = inducers of beta-cell proliferation in MIN6, confirmation, MIN6 cells, mouse. shares compounds with MIN6 prolif-1. ATPlite luminescence, 48 h; cells kept in 0.2% serum; scaled between 0.2% and 10% serum. proliferation increase, % at 50 µM. 920 tested, under 10 active. AID 463095, 2010;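 active means proliferation increase above 40% at any of the four tested concentrations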
ATG4B conf = ATG4B protease inhibitors, retest, confirmation, biochemical, fluorescence, single concentration; shares compounds with ATG4B inh; ATG4B protease fluorescent substrate cleavage assay; inhibition, % at 8.33 µM; 320 compounds, 92% hits; AID 504757, 2011; in the data active means inhibition above about 39%
PLA2 counter = PLA2 enzyme inhibition, counter-screen for ATG4B inhibitor project, biochemical, single concentration, uHTS hits; inhibition, % at 8.33 µM; shares compounds with ATG4B inh; purified PLA2, NBD-C6-HPC fluorescence, 45 min; 1,600 compounds, 66% hits; in the data active means inhibition above about 50%
The depositor's hits bear a star; . = not tested or not shown.

SMILES	VIM-2 inh	PvdQ inh	IMP-1 inh-1	MIN6 prolif-1	HKDC1 inhibitor	ATG4B inh	IMP-1 inh-2	VIM-2 FRET inh	TEM-1 counter-1	VIM-2 inh conf	others
COc1ccc(-c2noc(COC(=O)c3ccco3)n2)cc1OC	.	-14	.	-1	-2	0	.	.	.	.
CC1(C)CC(NC(=O)COc2cc3oc(=O)c4c(c3cc2Cl)CCC4)CC(C)(C)N1	34*	-9	0	-3	8	11	-2	1	-7	41*
CCC(C)Nc1nc(Cl)nc(N(C#N)CN2C(=O)c3ccccc3S2(=O)=O)n1 (stereo not drawn)	13*	-6	18*	-2	-1	1	.	.	.	.	VIM-2 inh confirm=0;TEM-1 counter-2=-5;IMP-1 inh conf=-1
Cn1cc(/C=C/c2cc[n+](C)cc2)c2cc(Cl)ccc21	13*	-10	5.8*	.	0	8	.	.	.	.	VIM-2 inh confirm=22*;TEM-1 counter-2=2.8*;IMP-1 inh conf=4
Cc1c2c(n3c(nc4ccccc43)c1C#N)N(CCCN(C)C)CC2	32*	0	-2	0	-1	-7	-3	-90	-8	48*
COc1ccc(Cl)cc1Nc1nnc(-c2ccncc2)s1	8.7*	16	19*	-2	8	-9	.	.	.	.	VIM-2 inh confirm=3;TEM-1 counter-2=-1;IMP-1 inh conf=12*
O=C(O)C(c1ccccc1)N1C(=O)/C(=C\c2ccc(O)c(O)c2)SC1=S (stereo not drawn)	31*	-9	-4	-3	8	10	-6	50*	-8	31*
Cc1ccc(N2C(N)=C(C#N)C3(C(=O)N(C)c4ccccc43)C3=C2CC(C)(C)CC3=O)cc1Cl (stereo not drawn)	-1	-13	-1	1	3	-10	.	.	.	.
Cc1ccccc1-c1cc(=O)c2ccccc2o1	.	-8	.	3	-3	6	.	.	.	.
CC(C)(C)C(=O)Nc1nnc(CSCc2ccccc2F)s1	26*	-16	-4	-2	-3	40*	-3	65*	-5	48*	ATG4B conf=59*;PLA2 counter=40
Cc1ccc(N(Cc2ccccc2F)S(C)(=O)=O)cc1C	-2	-2	-1	6	-8	-3	.	.	.	.
CC1=Nc2ccc(C)cc2/C1=C/c1c(N)n2nc(CC(=O)N3CCOCC3)sc2nc1=O	12*	-3	-1	-2	-3	-8	-3	22*	-9	16*
CC1(C)C(CSc2nc3ccccc3[nH]2)C1(Cl)Cl (stereo not drawn)	-2	-13	-3	0	-8	-4	.	.	.	.
O=P(O)(O)c1cc(-c2ccccc2)oc1-c1ccccc1	30*	-5	22*	0	-5	-2	.	.	.	.	VIM-2 inh confirm=40*;TEM-1 counter-2=-2;IMP-1 inh conf=23*
CN1CCN(C(=O)CCCN2C(=O)/C(=C/c3ccccc3)SC2=S)CC1	16*	4	2	7.5*	1	2	0	-3	-1	25*	MIN6 prolif-2=-6
COc1ccccc1-c1csc(-n2ncc(C#N)c2N)n1	17*	-15	22*	0	.	.	.	.	.	.	VIM-2 inh confirm=10*;TEM-1 counter-2=-2;IMP-1 inh conf=12*
CNC(=O)COc1ccc(-c2nn(C)c(=O)c3ccccc23)cc1	5	-4	1	0	-4	-4	.	.	.	.
N#Cc1c(-c2ccncc2)c2c([nH]c1=S)CCCC2	-2	0	-5	-2	-1	-9	.	.	.	.
CCOc1cc(/C=N/N=C2/NC(=O)C(CC(=O)O)S2)ccc1OCc1ccc(Cl)cc1 (stereo not drawn)	-1	-2	-2	-1	-3	-4	.	.	.	.
O=C1/C(=C\c2cccc(O)c2)SC(=S)N1Cc1ccccc1	0	2	2	-4	3	9	.	.	.	.
N#Cc1ccccc1S(=O)(=O)N1CCN(C(=O)C2CC(=O)N(c3ccc4c(c3)OCCO4)C2)CC1 (stereo not drawn)	.	3	.	-3	-7	-3	.	.	.	.
COc1ccc(C2=Nn3c(nnc3-c3ccncc3)SC2)cc1	21*	8	-1	14*	-4	5	-3	4	-6	42*	MIN6 prolif-2=4
O=C(O)c1cccc(NC(=S)N/N=C/c2ccccc2OCc2cccc(Br)c2)c1	74*	-7	-4	.	7	47*	-3	65*	-9	40*	PLA2 counter=54*
CCOC(=O)C(Cc1ccccc1)(Cc1ccccc1)C(C)=O	-3	-7	-3	2	1	25	.	.	.	.
O=C(CC(O)c1ccccc1)Nc1ccccn1 (stereo not drawn)	.	-14	.	.	-4	-2	.	.	.	.
